Consider 23 molecules from ChEMBL document CHEMBL3124882, “Semi-synthesis of acylated triterpenes from olive-oil industry wastes for the development of anticancer and anti-HIV agents” (Eur J Med Chem, 2014).

Assay [1] addresses Protease (Human immunodeficiency virus 1, UniProt Q9YQ12). The experiment in a line: Inhibition of HIV1 recombinant protease expressed in Escherichia coli using Abz-Ala-Arg-Val-Nle-Tyr(NO2)-Glu-Ala-Nle-NH2 as substrate by FRET assay.
The test system of assay [2] is B16-F10. Description: Induction of apoptosis in mouse B16F10 cells assessed as late apoptotic cells at 2 X IC50 after 72 hrs by annexin V-FITC/propidium iodide staining-based FACS analysis (reference value: 9.8 +/- 2.2%). In kind it is functional. In general terms: Flow cytometry measures light scatter and fluorescence of single cells or particles in a stream.
Assay [3] concerns B16-F10. The experiment in a line: Induction of apoptosis in mouse B16F10 cells assessed as total apoptotic cells at 2 X IC50 after 72 hrs by annexin V-FITC/propidium iodide staining-based FACS analysis (reference value: 13.7 +/- 2.7%). In kind it is functional.
Assay [4] has as its system B16-F10. The experiment in a line: Induction of apoptosis in mouse B16F10 cells assessed as normal cells at IC50 after 72 hrs by annexin V-FITC/propidium iodide staining-based FACS analysis (reference value: 77.9 +/- 1.5%). In kind it is functional.
The test system of assay [5] is B16-F10. Description: Cytotoxicity against mouse B16F10 cells after 72 hrs by MTT assay. In kind it is functional, cell-based. The conditions noted are these: B16-F10, 72 h. The method in brief: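 B16F10 cells (DMEM, 2 mM glutamine, 10% heat-inactivated FCS, penicillin/streptomycin; subconfluent) seeded at 11·10^3 per well and exposed to 0–80 µg/mL for 72 h. Compounds were diluted from a 10 mg/mL stock in 50% DMSO/PBS. MTT 0.5 mg/mL for 2 h, formazan dissolved in DMSO, absorbance at 550 nm. Viability is relative to untreated controls; IC50 from four assays of six replicates, mean ± S.E.M.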
(In general: Tetrazolium assays rely on reduction of a dye to a coloured formazan, in cell work by metabolically active cells.)

In assay [6] the test system is B16-F10. Description: Induction of apoptosis in mouse B16F10 cells assessed as total apoptotic cells at IC50 after 72 hrs by annexin V-FITC/propidium iodide staining-based FACS analysis (reference value: 13.7 +/- 2.7%). In kind it is functional.
The test system of assay [7] is B16-F10. The experiment in a line: Induction of apoptosis in mouse B16F10 cells assessed as necrotic cells at IC50 after 72 hrs by annexin V-FITC/propidium iodide staining-based FACS analysis (reference value: 4.0 +/- 0.6%). In kind it is functional.
The test system of assay [8] is B16-F10. The experiment in a line: Induction of apoptosis in mouse B16F10 cells assessed as early apoptotic cells at 2 X IC50 after 72 hrs by annexin V-FITC/propidium iodide staining-based FACS analysis (reference value: 3.9 +/- 0.4%). In kind it is functional.
Assay [9] concerns B16-F10. Description: Induction of apoptosis in mouse B16F10 cells assessed as normal cells at 2 X IC50 after 72 hrs by annexin V-FITC/propidium iodide staining-based FACS analysis (reference value: 77.9 +/- 1.5%). In kind it is functional.
Assay [10] relates to B16-F10. Description: Induction of apoptosis in mouse B16F10 cells assessed as late apoptotic cells at IC50 after 72 hrs by annexin V-FITC/propidium iodide staining-based FACS analysis (reference value: 9.8 +/- 2.2%). In kind it is functional.
Assay [11] has as its system B16-F10. Description: Induction of apoptosis in mouse B16F10 cells assessed as early apoptotic cells at IC50 after 72 hrs by annexin V-FITC/propidium iodide staining-based FACS analysis (reference value: 3.9 +/- 0.4%). In kind it is functional.
Assay [12] deals with B16-F10. The experiment in a line: Induction of apoptosis in mouse B16F10 cells assessed as necrotic cells at 2 X IC50 after 72 hrs by annexin V-FITC/propidium iodide staining-based FACS analysis (reference value: 4.0 +/- 0.6%). In kind it is functional.

Protease, sequence (Q9YQ12 whole entry): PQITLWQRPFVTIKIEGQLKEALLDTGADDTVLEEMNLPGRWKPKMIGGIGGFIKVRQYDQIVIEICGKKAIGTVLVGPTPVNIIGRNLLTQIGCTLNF

Usually IC50 stands for the concentration that inhibits the measured activity by half. On to `CC1(C)CC[C@]2(C(=O)O)CC[C@]3(C)C(=CC[C@@H]4[C@@]5(C)C[C@@H](OC(=O)c6ccccc6C(=O)O)[C@H](OC(=O)c6ccccc6C(=O)O)C(C)(C)[C@@H]5CC[C@]43C)[C@@H]2C1`, for which the IC50 in [1] came to 2.3 µM.
Same read-out and setting: with `CCCCCCCCCCCC(=O)O[C@@H]1C[C@]2(C)[C@H]3CC=C4[C@@H]5CC(C)(C)CC[C@]5(C(=O)OCc5ccccc5)CC[C@@]4(C)[C@]3(C)CC[C@H]2C(C)(C)[C@H]1OC(=O)CCCCCCCCCCC` the figure was 73 µM; with `CC1(C)CC[C@]2(C(=O)OCc3ccccc3)CC[C@]3(C)C(=CC[C@@H]4[C@@]5(C)C[C@@H](OC(=O)CCC(=O)O)[C@H](O)C(C)(C)[C@@H]5CC[C@]43C)[C@@H]2C1`, 15.6 µM.
Consider `CC1(C)CC[C@]2(C(=O)O)CC[C@]3(C)C(=CC[C@@H]4[C@@]5(C)CC[C@H](O)C(C)(C)[C@@H]5CC[C@]43C)[C@@H]2C1` [OLEANOLIC_ACID], for which the Activity came out at 12.4% in [2]; 41.5% in [3]; 44.9% in assay [4]; 44.6% in assay [6]; 10.1% in assay [7]; 29.1% in assay [8]. The Activity is listed as 49.8% in assay [9], 28.2% in assay [10], 16.4% in [11] and 8.7% in [12]. For the same molecule, the IC50 in assay [1] stood at 57.7 µM; in [5], 106 µM.
On to `CC(C)(CC(=O)O)CC(=O)O[C@@H]1C[C@]2(C)[C@H]3CC=C4[C@@H]5CC(C)(C)CC[C@]5(C(=O)O)CC[C@@]4(C)[C@]3(C)CC[C@H]2C(C)(C)[C@H]1O`, for which the IC50 in assay [1] is 14.3 µM.
In the case of `CC1(C)CC[C@]2(C(=O)O)CC[C@]3(C)C(=CC[C@@H]4[C@@]5(C)C[C@@H](OC(=O)c6ccccc6C(=O)O)[C@H](O)C(C)(C)[C@@H]5CC[C@]43C)[C@@H]2C1`, the IC50 in [1] worked out at 14.2 µM.
Consider `CC1(C)CC[C@]2(C(=O)O)CC[C@]3(C)C(=CC[C@@H]4[C@@]5(C)C[C@@H](O)[C@H](O)C(C)(C)[C@@H]5CC[C@]43C)[C@@H]2C1` [MASLINIC ACID], for which the Activity is given as 21% in assay [2]; 89.8% in assay [3]; 10.9% in assay [4]; 74.9% in assay [6]; 11.7% in assay [7]; 68.8% in assay [8]. Also, the Activity in [9] is reported as 8.3%; in assay [10], 54.2%; in [11], 20.8%; in [12], 2%. The results for the IC50 in assay [1] and in [5] were 62.7 µM and 36.2 µM, respectively.
In the case of `CC1(C)CC[C@]2(C(=O)OCc3ccccc3)CC[C@]3(C)C(=CC[C@@H]4[C@@]5(C)C[C@@H](OC(=O)CCCC(=O)O)[C@H](OC(=O)CCCC(=O)O)C(C)(C)[C@@H]5CC[C@]43C)[C@@H]2C1`, the IC50 in [1] came out at 3.9 µM.
The same measure, in the same setting: with `CC1(C)CC[C@]2(C(=O)O)CC[C@]3(C)C(=CC[C@@H]4[C@@]5(C)C[C@@H](OC(=O)CCCC(=O)O)[C@H](O)C(C)(C)[C@@H]5CC[C@]43C)[C@@H]2C1` the figure was 3.2 µM.
As to `CC1(C)CC[C@]2(C(=O)O)CC[C@]3(C)C(=CC[C@@H]4[C@@]5(C)CC[C@H](OC(=O)c6ccccc6C(=O)O)C(C)(C)[C@@H]5CC[C@]43C)[C@@H]2C1`, the IC50 in assay [1] was determined as 0.31 µM.
The same measure, in the same setting: then `CC1(C)CC[C@]2(C(=O)O)CC[C@]3(C)C(=CC[C@@H]4[C@@]5(C)CC[C@H](OC(=O)CCCC(=O)O)C(C)(C)[C@@H]5CC[C@]43C)[C@@H]2C1`, with 0.56 µM.
For the molecule `CC1(C)CC[C@]2(C(=O)OCc3ccccc3)CC[C@]3(C)C(=CC[C@@H]4[C@@]5(C)CC[C@H](O)C(C)(C)[C@@H]5CC[C@]43C)[C@@H]2C1`, the Activity in assay [2] turned out to be 18.6%; in assay [3], 41.6%; in assay [4], 67.9%; in assay [6], 27.8%; in [7], 4.3%; in assay [8] it was 23%. Also, the Activity in [9] is reported as 54.3%; in [10], 12.2%; in [11], 15.6%; in assay [12], 4.1%. This molecule also returned an IC50 in assay [5] of 52.2 µM.
As to `CC(C)(CC(=O)O)CC(=O)O[C@H]1CC[C@]2(C)[C@H]3CC=C4[C@@H]5CC(C)(C)CC[C@]5(C(=O)O)CC[C@@]4(C)[C@]3(C)CC[C@H]2C1(C)C`, the IC50 in [1] stood at 0.7 µM.
The same measure, in the same setting: with `CCCC(=O)O[C@@H]1C[C@]2(C)[C@H]3CC=C4[C@@H]5CC(C)(C)CC[C@]5(C(=O)OCc5ccccc5)CC[C@@]4(C)[C@]3(C)CC[C@H]2C(C)(C)[C@H]1O` the figure was 226 µM; with `CC1(C)CC[C@]2(C(=O)O)CC[C@]3(C)C(=CC[C@@H]4[C@@]5(C)C[C@@H](OC(=O)CCC(=O)O)[C@H](O)C(C)(C)[C@@H]5CC[C@]43C)[C@@H]2C1`, 3.5 µM; with `CCCC(=O)O[C@@H]1C[C@]2(C)[C@H]3CC=C4[C@@H]5CC(C)(C)CC[C@]5(C(=O)O)CC[C@@]4(C)[C@]3(C)CC[C@H]2C(C)(C)[C@H]1OC(=O)CCC`, 31.2 µM.
The same measure, in the same setting: then `CC1(C)CC[C@]2(C(=O)OCc3ccccc3)CC[C@]3(C)C(=CC[C@@H]4[C@@]5(C)C[C@@H](OC(=O)c6ccccc6C(=O)O)[C@H](OC(=O)c6ccccc6C(=O)O)C(C)(C)[C@@H]5CC[C@]43C)[C@@H]2C1`, with 1.9 µM; and `CC1(C)CC[C@]2(C(=O)OCc3ccccc3)CC[C@]3(C)C(=CC[C@@H]4[C@@]5(C)C[C@@H](OC(=O)CCC(=O)O)[C@H](OC(=O)CCC(=O)O)C(C)(C)[C@@H]5CC[C@]43C)[C@@H]2C1`, with 5.2 µM.
For the molecule `CC1(C)CC[C@]2(C(=O)OCc3ccccc3)CC[C@]3(C)C(=CC[C@@H]4[C@@]5(C)C[C@@H](O)[C@H](O)C(C)(C)[C@@H]5CC[C@]43C)[C@@H]2C1` [BENZYL MASLINATE], the Activity in [2] was 2.2%; in assay [3], 88.4%; in assay [4], 5%; in assay [6], 94.7%; in assay [7] it was 0.3%; in assay [8], 86.2%. Also, the Activity in assay [9] is on record as 11.3%; in assay [10] it was 10.6%; in assay [11], 84.2%; in assay [12], 0.1%. This molecule returned an IC50 in [5] of 19 µM.
With `CC1(C)CC[C@]2(C(=O)O)CC[C@]3(C)C(=CC[C@@H]4[C@@]5(C)C[C@@H](OC(=O)CCC(=O)O)[C@H](OC(=O)CCC(=O)O)C(C)(C)[C@@H]5CC[C@]43C)[C@@H]2C1`, the IC50 in [1] amounted to 1.9 µM.
Consider `CC1(C)CC[C@]2(C(=O)O)CC[C@]3(C)C(=CC[C@@H]4[C@@]5(C)C[C@@H](OC(=O)CCCC(=O)O)[C@H](OC(=O)CCCC(=O)O)C(C)(C)[C@@H]5CC[C@]43C)[C@@H]2C1`, for which, in [1], the IC50 came to 1.4 µM.
`CC(C)(CC(=O)O)CC(=O)O[C@@H]1C[C@]2(C)[C@H]3CC=C4[C@@H]5CC(C)(C)CC[C@]5(C(=O)O)CC[C@@]4(C)[C@]3(C)CC[C@H]2C(C)(C)[C@H]1OC(=O)CC(C)(C)CC(=O)O`: in assay [1], the IC50 was 27.5 µM.
The same measure, in the same setting: with `CCCCCC(=O)O[C@@H]1C[C@]2(C)[C@H]3CC=C4[C@@H]5CC(C)(C)CC[C@]5(C(=O)OCc5ccccc5)CC[C@@]4(C)[C@]3(C)CC[C@H]2C(C)(C)[C@H]1OC(=O)CCCCC` the figure was 150 µM.
